Several values for one entry are separate records, joined by “and”; a condition that tells them apart may be missing. Equal entries are not always repeated. Structures can show the parent of a compound that is named as a salt. Marks after values point to notes of the source that are not given here.
Tests used:
CaV3.2 = CaV3.2 (Homo sapiens, UniProt O95180); test: Whole-cell patch-clamp of Ca2+ currents; assay type: cell-based
How it was run: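 HEK293T cells co-transfected (Fugene 6) with CaV3.2 plus β2x13, α2δ-4 and eGFP; whole-cell recordings at room temperature 36–72 h later, 4–8 MΩ pipettes, 50–70% series-resistance compensation, P/−4 leak subtraction. Compound perfused in external solution (vehicle ≤1% DMSO); 0.1 Hz currents, steady-state % inhibition vs vehicle fitted by inhibitor–response regression (0–100 constrained). Boltzmann fits of I–V give Gmax, Vh, k, Vrev.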

CaV1.4 [1] = target: CaV1.4 (Homo sapiens, UniProt O60840); assay type: cell-based; details: for IC50: inhibition of ICa, Hill fit
CaV1.4, sequence (O60840 whole entry): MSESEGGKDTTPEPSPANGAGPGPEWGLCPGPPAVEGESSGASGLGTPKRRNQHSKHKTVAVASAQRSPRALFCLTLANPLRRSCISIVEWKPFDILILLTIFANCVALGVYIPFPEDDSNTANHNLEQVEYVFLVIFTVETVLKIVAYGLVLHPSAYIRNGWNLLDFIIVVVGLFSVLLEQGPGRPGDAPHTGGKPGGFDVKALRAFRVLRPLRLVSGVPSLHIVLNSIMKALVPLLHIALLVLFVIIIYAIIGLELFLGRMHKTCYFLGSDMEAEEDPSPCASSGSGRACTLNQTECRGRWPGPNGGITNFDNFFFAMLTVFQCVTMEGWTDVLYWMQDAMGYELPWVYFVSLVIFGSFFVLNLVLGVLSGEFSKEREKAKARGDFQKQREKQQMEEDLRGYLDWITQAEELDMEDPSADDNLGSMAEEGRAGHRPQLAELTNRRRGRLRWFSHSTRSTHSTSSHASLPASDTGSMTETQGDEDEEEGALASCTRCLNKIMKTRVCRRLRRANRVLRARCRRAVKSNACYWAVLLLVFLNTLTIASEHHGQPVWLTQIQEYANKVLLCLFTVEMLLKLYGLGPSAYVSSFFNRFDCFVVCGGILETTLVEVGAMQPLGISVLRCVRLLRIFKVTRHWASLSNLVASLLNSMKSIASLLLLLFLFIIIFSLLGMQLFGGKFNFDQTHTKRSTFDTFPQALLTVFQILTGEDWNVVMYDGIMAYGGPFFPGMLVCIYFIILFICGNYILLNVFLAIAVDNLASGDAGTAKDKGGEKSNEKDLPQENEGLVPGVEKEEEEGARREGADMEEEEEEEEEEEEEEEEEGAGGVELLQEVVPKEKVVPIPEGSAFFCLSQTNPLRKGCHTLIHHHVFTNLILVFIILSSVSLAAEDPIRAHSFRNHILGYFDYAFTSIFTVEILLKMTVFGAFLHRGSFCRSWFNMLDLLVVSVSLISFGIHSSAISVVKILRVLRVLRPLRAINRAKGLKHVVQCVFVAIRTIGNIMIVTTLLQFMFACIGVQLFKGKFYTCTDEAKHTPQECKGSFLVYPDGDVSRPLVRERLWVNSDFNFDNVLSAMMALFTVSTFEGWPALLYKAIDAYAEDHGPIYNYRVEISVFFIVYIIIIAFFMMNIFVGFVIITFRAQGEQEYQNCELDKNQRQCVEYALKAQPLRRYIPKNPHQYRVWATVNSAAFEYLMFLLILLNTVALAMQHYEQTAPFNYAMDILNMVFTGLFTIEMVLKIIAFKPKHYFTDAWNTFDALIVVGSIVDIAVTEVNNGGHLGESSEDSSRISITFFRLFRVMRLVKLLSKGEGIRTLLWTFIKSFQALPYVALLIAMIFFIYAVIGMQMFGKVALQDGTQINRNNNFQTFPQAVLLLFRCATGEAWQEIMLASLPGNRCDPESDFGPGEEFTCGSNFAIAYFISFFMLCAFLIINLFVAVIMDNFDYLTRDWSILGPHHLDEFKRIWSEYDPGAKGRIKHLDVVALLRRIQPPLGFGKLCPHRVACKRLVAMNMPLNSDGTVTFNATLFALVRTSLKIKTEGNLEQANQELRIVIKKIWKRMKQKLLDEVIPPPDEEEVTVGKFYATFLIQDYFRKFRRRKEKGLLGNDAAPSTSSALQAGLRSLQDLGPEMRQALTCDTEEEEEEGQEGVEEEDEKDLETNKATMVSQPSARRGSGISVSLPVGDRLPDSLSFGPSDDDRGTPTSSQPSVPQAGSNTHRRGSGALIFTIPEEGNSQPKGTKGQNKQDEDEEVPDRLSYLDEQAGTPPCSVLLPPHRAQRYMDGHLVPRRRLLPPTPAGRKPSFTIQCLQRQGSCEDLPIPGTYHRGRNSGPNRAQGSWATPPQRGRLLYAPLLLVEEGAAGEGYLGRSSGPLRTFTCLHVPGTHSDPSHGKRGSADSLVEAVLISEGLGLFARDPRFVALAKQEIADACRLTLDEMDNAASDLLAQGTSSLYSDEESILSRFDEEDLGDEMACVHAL
CaV1.4, sequence (Q08289 whole entry partner): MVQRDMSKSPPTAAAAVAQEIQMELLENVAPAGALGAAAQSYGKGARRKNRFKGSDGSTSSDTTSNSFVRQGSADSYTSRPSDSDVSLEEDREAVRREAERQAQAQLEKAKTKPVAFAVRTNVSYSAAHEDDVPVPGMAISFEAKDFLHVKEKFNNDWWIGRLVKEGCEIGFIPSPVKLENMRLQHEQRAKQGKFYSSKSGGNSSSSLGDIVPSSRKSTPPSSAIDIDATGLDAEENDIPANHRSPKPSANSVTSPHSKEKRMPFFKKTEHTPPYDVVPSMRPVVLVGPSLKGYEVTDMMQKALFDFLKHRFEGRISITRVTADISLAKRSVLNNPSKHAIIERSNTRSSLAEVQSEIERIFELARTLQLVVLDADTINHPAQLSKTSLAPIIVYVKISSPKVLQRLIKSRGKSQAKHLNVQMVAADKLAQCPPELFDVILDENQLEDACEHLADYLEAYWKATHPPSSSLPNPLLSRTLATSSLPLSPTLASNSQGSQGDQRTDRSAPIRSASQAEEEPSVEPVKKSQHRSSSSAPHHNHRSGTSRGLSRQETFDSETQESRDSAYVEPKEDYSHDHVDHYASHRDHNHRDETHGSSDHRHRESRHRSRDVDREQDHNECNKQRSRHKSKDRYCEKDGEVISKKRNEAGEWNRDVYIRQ
CaV1.4, sequence (Q7Z3S7 20-991 partner limits assumed): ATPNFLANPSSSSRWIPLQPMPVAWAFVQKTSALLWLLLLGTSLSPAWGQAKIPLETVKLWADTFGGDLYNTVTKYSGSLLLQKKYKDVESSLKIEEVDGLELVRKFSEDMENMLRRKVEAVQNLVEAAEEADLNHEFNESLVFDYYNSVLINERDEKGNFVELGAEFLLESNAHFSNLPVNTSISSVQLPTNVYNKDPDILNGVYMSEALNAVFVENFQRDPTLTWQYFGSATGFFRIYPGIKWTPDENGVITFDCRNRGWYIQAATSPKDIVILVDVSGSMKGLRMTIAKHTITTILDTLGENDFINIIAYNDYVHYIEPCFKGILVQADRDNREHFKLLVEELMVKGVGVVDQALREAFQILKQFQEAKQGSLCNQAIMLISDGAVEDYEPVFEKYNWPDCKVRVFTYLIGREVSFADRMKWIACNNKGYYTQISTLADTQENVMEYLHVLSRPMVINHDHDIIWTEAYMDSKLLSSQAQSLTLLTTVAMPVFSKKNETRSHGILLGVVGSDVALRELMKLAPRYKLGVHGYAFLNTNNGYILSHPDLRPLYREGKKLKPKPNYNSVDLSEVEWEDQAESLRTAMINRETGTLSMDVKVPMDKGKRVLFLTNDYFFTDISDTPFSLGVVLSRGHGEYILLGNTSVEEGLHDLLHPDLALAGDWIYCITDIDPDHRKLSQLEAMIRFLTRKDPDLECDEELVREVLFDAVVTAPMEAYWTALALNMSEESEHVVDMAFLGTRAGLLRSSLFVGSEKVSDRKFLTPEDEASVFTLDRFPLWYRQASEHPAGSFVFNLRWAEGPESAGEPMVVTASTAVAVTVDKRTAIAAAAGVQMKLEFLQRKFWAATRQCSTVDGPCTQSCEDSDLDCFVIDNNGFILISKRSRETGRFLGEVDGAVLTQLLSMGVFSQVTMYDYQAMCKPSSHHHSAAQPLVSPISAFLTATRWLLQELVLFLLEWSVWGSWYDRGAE
CaV1.4, sequence (Q7Z3S7 992-1137 partner limits assumed): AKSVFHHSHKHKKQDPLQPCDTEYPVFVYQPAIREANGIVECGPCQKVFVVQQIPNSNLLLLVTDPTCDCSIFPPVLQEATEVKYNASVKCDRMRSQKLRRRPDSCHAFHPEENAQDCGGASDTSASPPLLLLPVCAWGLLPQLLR

CaV1.4 T1007Y = CaV1.4 T1007Y (Homo sapiens, UniProt O60840, T1007Y); test: Whole-cell patch-clamp of ICa in HEK293T cells, CaV1.4 T1007Y mutant; assay type: cell-based
CaV1.4 T1007Y, sequence (O60840 whole entry T1007Y): as the sequence (O60840 whole entry) above, with T1007Y counted along it
CaV1.4 T1007Y, sequence (Q08289 whole entry partner): as the sequence (Q08289 whole entry partner) above
CaV1.4 T1007Y, sequence (Q7Z3S7 20-991 partner limits assumed): as the sequence (Q7Z3S7 20-991 partner limits assumed) above
CaV1.4 T1007Y, sequence (Q7Z3S7 992-1137 partner limits assumed): as the sequence (Q7Z3S7 992-1137 partner limits assumed) above

CaV1.4 M1004A = CaV1.4 M1004A (Homo sapiens, UniProt O60840, M1004A); test: Whole-cell patch-clamp of ICa in HEK293T cells, CaV1.4 M1004A mutant; assay type: cell-based
CaV1.4 M1129A = CaV1.4 M1129A (Homo sapiens, UniProt O60840, M1129A); test: Whole-cell patch-clamp of ICa in HEK293T cells, CaV1.4 M1129A mutant; assay type: cell-based
CaV1.4 M1426A = CaV1.4 M1426A (Homo sapiens, UniProt O60840, M1426A); test: Whole-cell patch-clamp of ICa in HEK293T cells, CaV1.4 M1426A mutant; assay type: cell-based
CaV1.2 [2] = target: CaV1.2 (Oryctolagus cuniculus, UniProt P15381); test: Whole-cell patch-clamp of ICa in HEK293T cells transfected with CaV1.2; assay type: cell-based, rabbit; details: CaV1.2 WT
CaV1.2 V1063M = CaV1.2 V1063M (Oryctolagus cuniculus, UniProt P15381, V1063M); test: Whole-cell patch-clamp of ICa in HEK293T cells, CaV1.2 V1063M mutant; assay type: cell-based, rabbit
CaV3 channels = details: ref Xiang et al., 2011; cited from earlier work
[3] = tested on: Cav1.4 ICa in mouse cones; details: 5 μM, ref Davison et al., 2022; cited from earlier work
three CaV3 subtypes = details: ref Tringham et al., 2012; cited from earlier work
Cav1.2 [4] = details: ref Wei et al., 2024; cited from earlier work
Cav1.4 [5] = details: ref Koschak et al., 2003; cited from earlier work
[6] = CaV3.2, inhibition of ICa, Hill fit, mean ± SEM
[7] = CaV3.2, drug at 100 nM, mean ± SEM or median
[8] = CaV1.4, drug at 5 µM, Vhold −90 mV

For `CC(C)(C)CCN1C[C@@H]2C(CNC(=O)c3cc(Cl)cc(Cl)c3)[C@@H]2C1` (stereo partly shown) [ML218, ML218 hydrochloride], the IC50 (CaV3.2; [6]) was 23.7 ± 2.5 nM, the IC50 (CaV3.2; CaV3.2 ICa) was ~24 nM and the IC50 (CaV1.4 [1]; CaV1.4 WT) was 2.1 ± 0.51 µM. The IC50 (CaV1.4 T1007Y; CaV1.4 T1007Y) was ~20 µM and 20 µM, the IC50 (CaV1.4 M1004A) was 310 ± 190 µM and the IC50 (CaV1.4 M1129A) was 450 ± 160 nM. The IC50 (CaV1.4 M1426A) was 15 ± 2.9 µM, the IC50 (CaV1.2 [2]) was ~37 µM and 37 µM and the IC50 (CaV1.2 V1063M) was 120 ± 60 µM. For the same compound, the IC50 (CaV3 channels) was < 500 nM.
In the case of `CC(C)(C)NC(=O)CN1CCC(CNC(=O)c2cc(F)cc(Cl)c2)CC1` [Z944], the Vrev (CaV3.2; CaV3.2, drug at 100 nM) is reported as 42.96 ± 1.86 mV, the “inhibition of the peak ICa amplitude” value (CaV3.2; CaV3.2, drug at 100 nM) is reported as ~ 40% and the Gmax (CaV3.2; CaV3.2, drug at 100 nM, Boltzmann fit of I-V, mean ± SEM or median) is reported as 0.55 ± 0.13 nS/pF. The Vh (CaV3.2; [7]) was -33.47 ± 3.65 mV, the k (CaV3.2; [7]) was 6.75^† mV and the “Hill Slope” value (CaV3.2; CaV3.2, dose-response fit) was 0.82 ± 0.10. It also gave an IC50 (CaV3.2; [6]) of 260 ± 40 nM, an IC50 (CaV3.2; CaV3.2 ICa) of ~265 nM and a Gmax (CaV1.4 [1]; [8]) of 0.0845 ± 0.0387 nS/pF. For the same compound, the Vh (CaV1.4 [1]; [8]) was -6.10 ± 1.54 mV, the Vrev (CaV1.4 [1]; [8]) was 60.73 ± 4.72 mV and the k (CaV1.4 [1]; [8]) was 8.89 ± 0.50 mV. For the same compound, the “Hill Slope” value (CaV1.4 [1]; CaV1.4 WT, dose-response fit) was 0.22 ± 0.04, the IC50 (CaV1.4 [1]; CaV1.4 WT) was 31.5 ± 21 µM and the “IC50 for Cav1.4 higher than that for Cav3.2” value (CaV1.4 [1]; Cav1.4 versus Cav3.2) was ~ 100 fold. The “effect on amplitude of Cav1.4 ICa” value [3] was “increased the amplitude” and the “affinity for CaV3 subtypes higher than for CaV2.2 and CaV1.2” value (three CaV3 subtypes) was 70-100 times.
In the case of `COC(=O)C1=C(C)NC(C)=C(C(=O)OC2CCCN(Cc3ccccc3)C2)C1c1cccc([N+](=O)[O-])c1` (stereo not shown) [benidipine], the “higher potency compared to nifedipine” value (Cav1.2 [4]) is given as 10 fold.
In the case of `COC(=O)C1=C(C)NC(C)=C(C(=O)OC(C)C)C1c1cccc2nonc12` (stereo not shown) [isradipine], the inhibition at 1 µM (CaV1.4 [1]; HEK-293T, read-out: inhibition of ICa amplitude) is listed as ~78%, the inhibition at 1 µM (CaV1.4 T1007Y; HEK-293T, read-out: inhibition of ICa) is listed as ~17% and the “increase in the extent of block on shifting Vhold from −90 mV to −50 mV” value (Cav1.4 [5]) is listed as ~ 80%.
